Measured values taken from publication PMC7541604 (Clinical cancer research : an official journal of the …, 2020).
Several values for one entry are separate records, joined by “and”; a condition that tells them apart may be missing. Identical values can stand only once.

What was measured:
Assay type in all cases: in vivo, human
[1] = Plasma radioHPLC analysis of tracer metabolism; conditions: for Relative amount in plasma supernatant, GM: % of total activity of identified radioHPLC peaks
[2] = tested on: tumor epichaperome formations (epichaperome/HSP90); experiment: 124I-PU-H71 PET/CT tumor imaging in cancer patients
Procedure, shortened: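 Adults with solid malignancy or lymphoma received 201±12 MBq tracer IV over 1-2 min, no contrast, with SSKI thyroid blockade. PET-CT was done at 3-4 and 20-24 h post-injection, with 45-60 min emission and OSEM reconstruction (decay, attenuation, scatter corrected). The highest-SUV tumor per patient gave SUVpeak (mean voxel SUV in the 1-cm3 sphere of highest uptake, mass-normalized). Tumor:bloodpool and tumor:muscle ratios were compared at 4 vs 24 h by Wilcoxon signed-rank.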

[3] = Whole blood and plasma radioassay of tracer clearance
Procedure, shortened: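 Tracer was injected IV over 1-2 min and blood drawn through a separate peripheral line at 10, 20 and 30 min and 1-2 or 3-4 h, plus 20-24 h in a subset (n=7). Whole blood and/or plasma were radioassayed by well counter. α and β half-lives came from biexponential fits, summarized as geometric mean. Plasma exposure was expressed as %ID·g·h/mL from 10 min to 4 h.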

[4] = PET/CT tracer biodistribution in normal organs
Procedure, shortened: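 Patients received 201±12 MBq tracer IV, with SSKI taken ≥2 h before and daily for two weeks. PET-CT ran skull vertex to proximal thighs at 3-4 and 20-24 h post-injection, with CT for attenuation correction and anatomic localization. Mean SUV was measured in normal organs, including aortic blood pool, humerus, axial skeleton and brain, at 4 and 24 h (n=30).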

[5] = Clinical safety monitoring incl. serum TSH; conditions: microdose tracer 201±12 MBq, <25 μg IV, n=30 patients
Procedure, shortened: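 Microdose tracer was given IV after seven drops SSKI orally ≥2 h pre-injection, repeated daily for two weeks. Serum TSH was measured <1 week pre-injection as baseline and again 6-12 months post-injection. Toxicity signs and symptoms were checked at each imaging time-point, and patients reported adverse symptoms over the following 30 days.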

[6] = PET-derived urinary and biliary tracer excretion
Procedure, shortened: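 Serial PET, with bisacodyl 15 mg orally on three nights post-injection: at each time-point, 3D VOIs measured total activity in the urinary bladder and in the hepatobiliary tree plus bowel. Tracer lost by voiding or defecation was tracked from whole-FOV activity on decay-corrected serial scans, normalized to total activity on the initial scan immediately post-injection.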

[7] = 4 hours post-injection, across patient population
[8] = one table row per patient, PET 4 h post-injection
[9] = one table row per patient, PET 24 h post-injection
[10] = patients, IV bolus, geometric mean

## CC(C)NCCCn1c(Sc2cc3c(cc2I)OCO3)nc2c(N)ncnc21 [^124I-PU-H71]
[1]; 10 min after tracer injection
  Relative amount in plasma supernatant, GM: 69.2%
[1]; 20 min after tracer injection
  Relative amount in plasma supernatant, GM: 51.7%
[1]; 30 min after tracer injection
  Relative amount in plasma supernatant, GM: 44.9%
[1]; 1h after tracer injection
  Relative amount in plasma supernatant, GM: 32.3%
[1]; 4h after tracer injection
  Relative amount in plasma supernatant, GM: 22.7%
[1]; plasma, p.i.
  Time by which radiotracer became predominantly radiometabolites: ≤ 1 h
[2]; [7]
  Tumor:bloodpool ratio of radiotracer concentrations, average/SD: 3.2± 3.0
  Tumor:bloodpool ratio of radiotracer concentrations, maximum: up to 14.4
[2]; 24 h, person, stage IV pancreatic cancer (Fig. 1)
  Tumor:bloodpool SUV ratio: 19.8
[2]; 24 hours post-injection, across patient population
  Tumor:bloodpool ratio of radiotracer concentrations, average/SD: 3.9 ± 4.4
[2]; between patients
  24-hour tumor SUV average/SD: 0.9 ± 0.8
  24-hour tumor SUV coefficient of variation: 88.9%
  24-hour tumor SUV range: 0.1-3.8
[2]; n=26 evaluable patients, PET at 24 h
  Patients in whom PU-H71-avid tumors were detected: 58%
[2]; [8]
  T:B 4 h (tumor:blood pool SUVpeak ratio): 1.8 and 3.1 and 14.4 and 6.1 and 1.5 and 1.2 and 2.2 and 2.7 and 0.9 and 5.0 and 2.5 and 4.2 and 1.6 and 1.3 and 2.9 and 2.1 and 9.6 and 1.7 and 3.6
  T:M 4 h (tumor:muscle SUV ratio): 1.8 and 6.0 and 22.0 and 5.1 and 2.1 and 1.2 and 2.8 and 1.9 and 2.4 and 5.3 and 2.0 and 1.0 and 5.4 and 4.0 and 3.3 and 5.2 and 3.0 and 3.8 and 1.5 and 7.7 and 2.7 and 4.9
  Tumor SUV 4 h (SUVpeak): 1.1 and 1.6 and 11.0 and 2.5 and 0.64 and 0.8 and 0.7 and 0.9 and 3.4 and 1.7 and 3.2 and 2.1 and 1.3 and 1.8 and 2.7 and 1.5 and 2.2 and 1.2
[2]; [9]
  T:B 24 h (tumor:blood pool SUVpeak ratio): 1.0 and 5.6 and 13.1 and 1.7 and 4.0 and 0.6 and 3.0 and 1.2 and 3.2 and 0.9 and 5.1 and 2.4 and 19.8 and 0.7 and 1.8 and 1.3 and 3.6 and 5.9 and 2.3 and 7.8 and 4.8
  T:M 24 h (tumor:muscle SUV ratio): 1.6 and 11.2 and 20.0 and 8.0 and 6.7 and 1.2 and 6.0 and 2.3 and 1.5 and 6.4 and 1.0 and 1.1 and 8.8 and 2.1 and 6.2 and 2.5 and 4.6 ^****** and 1.4 and 3.3 and 5.6 and 5.2 and 17.5 and 1.3 and 5.1
  Tumor SUV 24 h (SUVpeak): 0.3 and 0.6 and 3.8 and 0.8 and 0.4 and 0.1 and 0.2 and 1.0 and 0.7 and 1.8 and 1.1 and 1.6 and 0.5 and 1.3 and 0.9 and 2.1 and 1.5
[2]; overall
  Decrease of tumor SUV between 4 to 24 hours: 1.0±1.4 SUV units
  Decrease of tumor SUV between 4 to 24 hours, range: −25.0 to +87.5%
[2]; overall, p=0.00002
  Decrease of tumor SUV between 4 to 24 hours, mean ± SD: 50.7 ± 27.0%
[2]; person, stage IV pancreatic cancer (Fig. 1)
  Increase of tumor:bloodpool SUV ratio between 3 and 24 h: 371%
[2]; population
  Median increase in tumor:bloodpool SUV ratio from 4 to 24 hours: 4.8%
  Median increase in tumor:muscle SUV ratio from 4 to 24 hours: 20.9%
  Range of change in tumor:bloodpool SUV ratio from 4 to 24 hours: −72.1 to +371.4%
  Range of change in tumor:muscle SUV ratio from 4 to 24 hours: −63.2 to +257.1%
[2]; population, p=0.02
  Average increase in tumor:muscle SUV ratio from 4 to 24 hours: 52.0 ± 87.3%
[2]; population, p=0.9
  Average increase in tumor:bloodpool SUV ratio from 4 to 24 hours: 25.7 ± 99.9%
[3]; between patients
  Plasma AUC coefficient of variation: 36.6%
[3]; from 10 minutes to 4 hours post-injection
  Plasma radiotracer exposure: 1.7±0.6 % ID•g•h/mL
[3]; [10]
  Blood t1/2 α, GM: 7.9 min
  Blood t1/2 β, GM: 6.103 h
  Plasma t1/2 α, GM: 7.0 min
  Plasma t1/2 β, GM: 4.402 h
[4]; PET
  Brain uptake: scant
[4]; average/SD, 24 hours post-injection
  24-hour bloodpool SUV: 0.2 ±0.1
[5]
  Adverse effects: no adverse effects
[5]; listed as PUH71 tracer
  Adverse effects: No signs or symptoms of adverse effects
[6]
  Urinary excretion of tracer: 29.5 ±10.9 %ID
[6]; bisacodyl given
  Hepatobiliary excretion of tracer: 45.4 ±15.8 %ID
